The source of these data is ChEMBL document CHEMBL5370639, “Structure-Based Lead Optimization of Enterovirus D68 2A Protease Inhibitors” (J Med Chem, 2023).

The test system of data set [1] is enterovirus D68. Briefly: Antiviral activity against enterovirus D68 US/MO/14-18947 infected in human RD cells assessed as reduction in virus induced cytopathic effect by neutral red staining based CPE assay. In kind it is functional, organism-based. To be noted: Enterovirus D, US/MO/14-18947, RD. The method, boiled down:
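RD cells seeded overnight to ~90% confluency, washed with PBS containing Mg/Ca, infected with virus in DMEM/2% FBS/30 mM MgCl2 for at least 1 h at 33 °C, then compound added. Cells stained with 66 μg/mL neutral red for 2 h; uptake read at 540 nm. EC50 from dose-response fit; mean ± SD of two independent experiments, three repeats each.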
In general terms: Damage to the host cells serves as the signal in cytopathic effect assays.

In data set [2] the test system is enterovirus D68. Briefly: Antiviral activity against enterovirus D68 US/MO/14-18947 infected in human RD cells assessed as reduction in virus plaque formation measured after 3 days by neutral red staining assay. The format is functional, organism-based. To be noted: Enterovirus D, US/MO/14-18947, RD, 72 h. The method, boiled down: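 RD cells infected with virus in DMEM/2% FBS/30 mM MgCl2 for at least 1 h at 33 °C, then given compound under a 1.2% avicel microcrystalline cellulose overlay. Cells stained after 3 days and plaques counted. EC50 from curve fitting; mean ± SD of two repeats.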

The test system of data set [3] is enterovirus D68. Briefly: Antiviral activity against enterovirus D68 US/IL/14-18952 infected in human RD cells assessed as reduction in virus induced cytopathic effect by neutral red staining based CPE assay. The format is functional, organism-based. To be noted: Enterovirus D, US/IL/14-18952, RD. The method, boiled down:
(§1)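 RD cells were seeded overnight to about 90% confluency and washed with PBS containing Ca/Mg. They were infected with virus in DMEM with 2% FBS and 30 mM MgCl2 for at least 1 h at 33 °C in 5% CO2, then compound was added. Viability was read by neutral red staining (66 μg/mL, 2 h) at A540. EC50 was taken from dose-response curve fits.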

In data set [4] the test system is enterovirus D68. Briefly: Antiviral activity against enterovirus D68 US/IL/14-18956 infected in human RD cells assessed as reduction in virus induced cytopathic effect by neutral red staining based CPE assay. The format is functional, organism-based. To be noted: Enterovirus D, US/IL/14-18956, RD. The gist of the method: as §1
Data set [5] has as its system enterovirus D68. Briefly: Antiviral activity against enterovirus D68 US/KY/14-18953 infected in human RD cells assessed as reduction in virus induced cytopathic effect by neutral red staining based CPE assay. The format is functional, organism-based. To be noted: Enterovirus D, US/KY/14-18953, RD. The gist of the method:
as §1

The next data set relates to RD. The experiment in a line: (§2) Cytotoxicity against human RD cells assessed as reduction in cell viability by neutral red staining based CPE assay. To be noted: rd. In kind it is toxicity. The gist of the method:
(§3)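 Uninfected RD cells, grown overnight to ~90% confluency, treated with compound under otherwise the same handling as the antiviral assay. Viability by neutral red uptake (66 μg/mL, 2 h, absorbance 540 nm). CC50 from best-fit dose-response curve; mean ± SD of two independent experiments, three repeats each.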

The nature of data set [6]: Inhibition of Enterovirus D68 US/KY/14-18953 2A protease expressed in Escherichia coli BL21(DE3) using Dabcyl-KIRIVNT/GPGEGGE-Edans as substrate incubated for 2 hrs by FRET assay.
For data set [7], the system named is enterovirus D68. Briefly: Antiviral activity against enterovirus D68 US/MO/14-18949 infected in human RD cells assessed as reduction in virus induced cytopathic effect by neutral red staining based CPE assay. To be noted: Enterovirus D, US/MO/14-18949, RD. The format is functional, organism-based. The gist of the method:
as §1

Data set [8] is described as follows: Binding affinity to Enterovirus D68 US/KY/14-18953 2A protease expressed in Escherichia coli BL21(DE3) assessed as inhibition constant using Dabcyl-KIRIVNT/GPGEGGE-Edans as substrate incubated for 2 hrs by FRET assay. The method, boiled down:
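Progression-curve kinetics: FRET substrate at 40 μM final in 50 mM Tris pH 7.0, 100 mM NaCl, 2 mM DTT, 10% glycerol with varying inhibitor; reaction started by adding 2Apro to 0.4 μM final. Fluorescence (ex 360/40, em 460/40 nm) read every 71 s for 2 h at 30 °C. Curves fitted by the Morrison equation or an earlier-described equation.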

Data set [9] in a line: as §2. The format is toxicity. To be noted: RD cells. The gist of the method:
as §3

Data set [10] can be described thus: Toxicity in BALB/c mouse assessed as change in body weight at 100 mg/kg, ip administered on day 1 and followed by 200 mg/kg, ip on day 3, 300 mg/kg, ip on day 7, 400 mg/kg, ip on day 12 measured after 16 days of initial dose. The format is organism-based. To be noted: in vivo, 384 h, time 16 day. The method, boiled down:
(§4)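 Three female BALB/c mice of about 19 g each received i.p. doses in corn oil with 10% DMSO, escalating in the same animals. They were given 100 mg/kg first, then 200, 300 and 400 mg/kg on days 1, 3, 7 and 12, with time for elimination between doses. Body weight and general health were monitored throughout the study.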

A short description of data set [11]: Toxicity in BALB/c mouse assessed as survival at 100 mg/kg, ip administered on day 1 and followed by 200 mg/kg, ip on day 3, 300 mg/kg, ip on day 7, 400 mg/kg, ip on day 12 measured after 16 days of initial dose. The format is organism-based. To be noted: in vivo, 1000 mg/kg, 384 h, time 16 day. The method, boiled down: as §4
Another data set has as its target T1, Cytochrome P450 1A2 (Homo sapiens, UniProt P05177).
T1 sequence (P05177 whole entry): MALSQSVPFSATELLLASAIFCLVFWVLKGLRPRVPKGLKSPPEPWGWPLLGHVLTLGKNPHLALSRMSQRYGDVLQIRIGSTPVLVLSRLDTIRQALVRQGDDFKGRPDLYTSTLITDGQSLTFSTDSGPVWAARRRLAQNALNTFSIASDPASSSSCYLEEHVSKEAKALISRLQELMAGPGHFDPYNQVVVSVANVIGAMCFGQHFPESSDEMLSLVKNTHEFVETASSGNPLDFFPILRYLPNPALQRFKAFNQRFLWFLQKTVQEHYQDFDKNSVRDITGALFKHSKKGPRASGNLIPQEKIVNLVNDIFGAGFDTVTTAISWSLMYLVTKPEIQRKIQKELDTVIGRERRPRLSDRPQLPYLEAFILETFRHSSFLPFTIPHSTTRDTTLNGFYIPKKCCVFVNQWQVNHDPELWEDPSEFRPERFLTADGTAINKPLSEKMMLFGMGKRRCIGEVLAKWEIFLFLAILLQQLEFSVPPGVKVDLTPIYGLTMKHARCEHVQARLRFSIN
Briefly: Inhibition of CYP1A2 (unknown origin). In kind it is ADME.

Data set [12] is described as follows: Toxicity in BALB/c mouse assessed as mortality at 100 mg/kg, ip administered on day 1 and followed by 200 mg/kg, ip on day 3, 300 mg/kg, ip on day 7, 400 mg/kg, ip on day 12 measured after 16 days of initial dose. To be noted: in vivo, 384 h, time 16 day. The format is organism-based. The method, boiled down:
as §4

The target of a further data set is Cytochrome P450 2D6 (Homo sapiens, UniProt P10635). Briefly: Inhibition of CYP2D6 (unknown origin). In kind it is ADME.
Sequence of Cytochrome P450 2D6 (P10635 whole entry): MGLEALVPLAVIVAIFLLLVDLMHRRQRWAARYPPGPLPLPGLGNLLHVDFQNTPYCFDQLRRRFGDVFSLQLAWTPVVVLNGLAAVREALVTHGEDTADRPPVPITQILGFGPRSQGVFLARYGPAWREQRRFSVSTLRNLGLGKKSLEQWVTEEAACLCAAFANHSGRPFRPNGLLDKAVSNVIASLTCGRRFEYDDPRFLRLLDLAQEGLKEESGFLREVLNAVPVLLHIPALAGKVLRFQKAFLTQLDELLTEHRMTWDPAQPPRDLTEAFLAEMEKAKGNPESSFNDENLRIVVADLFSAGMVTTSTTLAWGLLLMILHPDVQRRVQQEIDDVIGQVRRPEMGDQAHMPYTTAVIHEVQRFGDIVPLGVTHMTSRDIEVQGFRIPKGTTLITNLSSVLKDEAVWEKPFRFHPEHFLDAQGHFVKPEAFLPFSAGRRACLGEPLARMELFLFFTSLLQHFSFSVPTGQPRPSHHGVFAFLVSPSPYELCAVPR
The next data set concerns the target Cytochrome P450 2C19 (Homo sapiens, UniProt P33261). The experiment in a line: Inhibition of CYP2C19 (unknown origin). The format is ADME.
A further data set deals with Cytochrome P450 3A (Homo sapiens, UniProt P08684+P20815+Q9HB55+P24462). Briefly: Inhibition of CYP3A (unknown origin). In kind it is ADME, protein assay.
A further data set deals with Cytochrome P450 2C9 (Homo sapiens, UniProt P11712). Briefly: Inhibition of CYP2C9 (unknown origin). In kind it is ADME.
Sequence of Cytochrome P450 2C9 (P11712 whole entry): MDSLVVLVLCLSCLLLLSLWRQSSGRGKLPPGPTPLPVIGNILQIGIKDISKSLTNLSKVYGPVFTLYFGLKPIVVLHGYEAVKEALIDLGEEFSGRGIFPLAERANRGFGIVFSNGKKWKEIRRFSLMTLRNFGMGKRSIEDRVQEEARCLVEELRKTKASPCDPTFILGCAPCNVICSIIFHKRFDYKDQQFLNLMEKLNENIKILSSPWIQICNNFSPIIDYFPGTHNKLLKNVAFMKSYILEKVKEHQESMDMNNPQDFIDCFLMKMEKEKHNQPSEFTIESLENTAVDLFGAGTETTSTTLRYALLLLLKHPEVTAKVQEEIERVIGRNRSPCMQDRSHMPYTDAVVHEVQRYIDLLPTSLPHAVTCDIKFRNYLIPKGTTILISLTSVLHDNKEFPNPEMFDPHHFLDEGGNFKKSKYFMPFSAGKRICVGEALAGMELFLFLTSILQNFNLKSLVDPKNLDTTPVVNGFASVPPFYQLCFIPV

Sequence of Cytochrome P450 2C19 (P33261 whole entry): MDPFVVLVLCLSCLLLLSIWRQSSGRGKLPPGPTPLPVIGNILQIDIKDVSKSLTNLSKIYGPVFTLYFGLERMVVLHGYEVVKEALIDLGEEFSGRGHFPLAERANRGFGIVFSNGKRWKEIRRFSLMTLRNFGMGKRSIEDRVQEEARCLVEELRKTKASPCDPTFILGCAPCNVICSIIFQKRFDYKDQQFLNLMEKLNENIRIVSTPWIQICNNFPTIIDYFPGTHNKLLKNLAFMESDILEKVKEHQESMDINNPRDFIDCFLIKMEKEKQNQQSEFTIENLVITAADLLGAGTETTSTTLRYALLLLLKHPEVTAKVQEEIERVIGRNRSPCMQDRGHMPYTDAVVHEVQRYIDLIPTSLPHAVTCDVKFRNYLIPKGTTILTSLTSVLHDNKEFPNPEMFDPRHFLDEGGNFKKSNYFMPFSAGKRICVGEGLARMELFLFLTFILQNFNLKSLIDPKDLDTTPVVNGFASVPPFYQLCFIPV

What is called EC50 is the concentration giving half of the maximal effect. Broadly, the CC50 is the concentration that lowers cell viability or growth by half. The IC50 is the point on the concentration scale where inhibition reaches its midpoint. The low end stands for greater potency, the high end for weaker potency. A word on the Ki: it is the dissociation constant of the complex between target and ligand, obtained from inhibition or displacement. `CCC[C@H](NC(=O)[C@@H]1[C@H]2CCC[C@H]2CN1C(=O)[C@@H](NC(=O)[C@@H](NC(=O)c1cnccn1)C1CCCCC1)C(C)(C)C)C(=O)C(=O)NC1CC1`: the EC50 stood at 450 nM in the data set with enterovirus D68 [1]; 52.1 nM with enterovirus D68 [2]; 828 nM in the data set with enterovirus D68 [3]; 836 nM with enterovirus D68 [4]; 209 nM in the data set with enterovirus D68 [5]; 368 nM in the data set with enterovirus D68 [7]. In addition, the CC50 in the data set on RD came to 83200 nM. In data set [6], this compound yielded an IC50 of 180 nM. Also, the Ki in data set [8] was determined as 824 nM.

As for `CCC[C@H](NC(=O)[C@@H]1[C@H]2CCC[C@H]2CN1C(=O)[C@@H](NC(=O)CC12CC3CC(CC(C3)C1)C2)C(C)(C)C)C(=O)C(=O)NC1CC1`, the EC50 with enterovirus D68 [1] was 160 nM. Further, the CC50 in data set [9] is 36200 nM. The same compound gave an IC50 in data set [6] of 80 nM. The Ki in data set [8] was determined as 58.6 nM.

Regarding `CC(C)(C)[C@H](NC(=O)CC12CC3CC(CC(C3)C1)C2)C(=O)N1C[C@@H]2CCC[C@@H]2[C@H]1C(=O)N[C@H](C(=O)C(=O)NC1CC1)C1CCCC1`, the EC50 turned out to be 110 nM in the data set with enterovirus D68 [1] and 15.9 nM with enterovirus D68 [2]. In addition, in data set [9], the CC50 is greater than 150000 nM. In data set [6], this compound yielded an IC50 of 200 nM. Also, in data set [8], the Ki worked out at 112 nM.

For the compound `CC(C)(C)[C@H](NC(=O)CC12CC3CC(CC(C3)C1)C2)C(=O)N1C[C@@H]2CCC[C@@H]2[C@H]1C(=O)N[C@@H](Cc1ccccc1)C(=O)C(=O)NC1CC1`, in the data set with enterovirus D68 [1], the EC50 was 250 nM. Further, the 50% cytotoxic concentration (CC50) in the data set on RD turned out to be 17400 nM. Moreover, inhibition in data set [6] was half-maximal at 90 nM (IC50).

As to `CC(C)(C)[C@H](NC(=O)CC12CC3CC(CC(C3)C1)C2)C(=O)N1C[C@@H]2CCC[C@@H]2[C@H]1C(=O)N[C@H](C=O)Cc1ccc(F)cc1`, the EC50 in the data set with enterovirus D68 [1] came to 1300 nM. Besides, the CC50 in [9] came out at 17300 nM. This compound gave an IC50 in data set [6] of 1820 nM. For the same compound, the Ki in data set [8] turned out to be 276 nM.

As for `CC(C)(C)[C@H](NC(=O)CC12CC3CC(CC(C3)C1)C2)C(=O)N1C[C@@H]2CCC[C@@H]2[C@H]1C(=O)N[C@H](C(=O)C(=O)NC1CC1)C1CCCCC1`, the 50% effective concentration (EC50) in the data set on enterovirus D68 [1] turned out to be 130 nM; in the data set with enterovirus D68 [2], 15.9 nM; with enterovirus D68 [3] it was 269 nM; with enterovirus D68 [4], 246 nM; with enterovirus D68 [5], 46.7 nM; in the data set with enterovirus D68 [7], 101 nM. The Activity result in data set [10], in [11] and in [12] was “Non-Toxic” in each case. The IC50 against Cytochrome P450 1A2 is greater than 50000 nM; at Cytochrome P450 2D6, greater than 50000 nM; against Cytochrome P450 2C19 it was greater than 50000 nM; in data set [6] it was 90 nM; at Cytochrome P450 3A, 570 nM; at Cytochrome P450 2C9 it was greater than 50000 nM. Also, the CC50 in [9] was greater than 150000 nM. The Ki in [8] was 51.4 nM.

Consider `CCC(C)[C@H](NC(=O)[C@@H]1[C@H]2CCC[C@H]2CN1C(=O)[C@@H](NC(=O)CC12CC3CC(CC(C3)C1)C2)C(C)(C)C)C(=O)C(=O)NC1CC1` (stereo partly specified), for which the EC50 came out at 160 nM in the data set on enterovirus D68 [1] and 13.5 nM in the data set on enterovirus D68 [2]. Further, the CC50 in data set [9] was greater than 150000 nM. For the same compound, the IC50 in [6] was determined as 150 nM.
